Data as given in ChEMBL document CHEMBL1146260, “Synthesis and antifungal activity of 1H-indole-4,7-diones” (2007).
Values after ≈ are worked out from the molar mass of the structure shown.

How the values were obtained:
Type in all cases: functional
[1] = test system: Candida albicans; assay: Antifungal activity against Candida albicans Berkout KCCM 50235 after 1 day by 2-fold broth dilution method; conditions: KCCM 50235, 24 h
Procedure, shortened: (§1)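 MIC by 2-fold broth dilution in modified Sabouraud dextrose broth; inoculum about 1 · 10⁵ cells/mL; final drug concentrations […]; 37 °C, read after 1 day; 5-fluorocytosine run as standard agent.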

[2] = test system: Candida tropicalis; assay: Antifungal activity against Candida tropicalis Berkout KCCM 50662 after 1 day by 2-fold broth dilution method; conditions: KCCM 50662, 24 h; procedure, shortened: as §1
[3] = test system: Pichia kudriavzevii; assay: Antifungal activity against Candida krusei Berkout KCCM 11655 after 1 day by 2-fold broth dilution method; conditions: KCCM 11655, 24 h; procedure, shortened: as §1
[4] = test system: Cryptococcus neoformans; assay: Antifungal activity against Cryptococcus neoformans KCCM 50564 after 1 day by 2-fold broth dilution method; conditions: KCCM 50564, 24 h; procedure, shortened: as §1
[5] = test system: Aspergillus niger; assay: Antifungal activity against Aspergillus niger KCTC 1231 after 2 days by 2-fold broth dilution method; conditions: KCTC 1231, 48 h
Procedure, shortened: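 Two-fold broth dilution MIC in modified Sabouraud dextrose broth, inoculum about 1 · 10⁵ cells/mL, final agent range […]; incubated at 37 °C, MIC read after 2 days; 5-fluorocytosine as standard agent.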

SMILES	MIC [1] [mg/L]	MIC [2] [mg/L]	MIC [3] [mg/L]	MIC [4] [mg/L]	MIC [5] [mg/L]
O=C1C(Sc2ccc(Cl)cc2)=C(Sc2ccc(Cl)cc2)C(=O)c2[nH]ccc21	> 100	12.5 (≈ 28.9 µM)	25 (≈ 57.8 µM)	3.2 (≈ 7.4 µM)	> 100
CCOC(=O)c1cn(C)c2c1C(=O)C(C)=C(C)C2=O	> 100	25 (≈ 95.7 µM)	50 (≈ 191 µM)	100 (≈ 383 µM)	> 100
COC(=O)c1cn(-c2ccc(F)cc2)c2c1C(=O)C(C)=C(C)C2=O	> 100	> 100	3.2 (≈ 9.78 µM)	3.2 (≈ 9.78 µM)	12.5 (≈ 38.2 µM)
O=C1C(Sc2ccc(Br)cc2)=C(Sc2ccc(Br)cc2)C(=O)c2[nH]ccc21	> 100	> 100	> 100	3.2 (≈ 6.14 µM)	12.5 (≈ 24 µM)
CCOC(=O)C(C#N)C1=C(Cl)C(=O)C(C)=C(C)C1=O (stereo not given)	> 100	> 100	100 (≈ 355 µM)	25 (≈ 88.7 µM)	> 100
Cc1cccc(SC2=C(Sc3cccc(C)c3)C(=O)c3[nH]ccc3C2=O)c1	> 100	12.5 (≈ 31.9 µM)	> 100	3.2 (≈ 8.17 µM)	50 (≈ 128 µM)
O=C1C(Sc2ccc(F)c(F)c2)=C(Sc2ccc(F)c(F)c2)C(=O)c2[nH]ccc21	> 100	> 100	12.5 (≈ 28.7 µM)	50 (≈ 115 µM)	> 100
COC(=O)C(C#N)C1=C(Cl)C(=O)C(C)=C(C)C1=O (stereo not given)	> 100	> 100	100 (≈ 374 µM)	6.3 (≈ 23.5 µM)	> 100
O=C1C(Sc2ccc(F)cc2)=C(Sc2ccc(F)cc2)C(=O)c2[nH]ccc21	> 100	25 (≈ 62.6 µM)	3.2 (≈ 8.01 µM)	6.3 (≈ 15.8 µM)	100 (≈ 250 µM)
Cc1ccc(SC2=C(Sc3ccc(C)c(C)c3)C(=O)c3[nH]ccc3C2=O)cc1C	> 100	> 100	> 100	50 (≈ 119 µM)	100 (≈ 238 µM)
COC(=O)c1cn(-c2ccc(C)cc2)c2c1C(=O)C(C)=C(C)C2=O	> 100	> 100	3.2 (≈ 9.9 µM)	0.8 (≈ 2.47 µM)	> 100
COC(=O)c1cn(-c2ccc(OC(F)(F)F)cc2)c2c1C(=O)C(C)=C(C)C2=O	> 100	> 100	6.3 (≈ 16 µM)	1.6 (≈ 4.07 µM)	3.2 (≈ 8.14 µM)
Nc1nc(=O)[nH]cc1F [FLUCYTOSINE]	6.3 (≈ 48.8 µM)	12.5 (≈ 96.8 µM)	6.3 (≈ 48.8 µM)	12.5 (≈ 96.8 µM)	50 (≈ 387 µM)

Continued, values first:

MIC [1] [mg/L]	MIC [2] [mg/L]	MIC [3] [mg/L]	MIC [4] [mg/L]	MIC [5] [mg/L]	SMILES
50 (≈ 129 µM)	6.3 (≈ 16.2 µM)	50 (≈ 129 µM)	50 (≈ 129 µM)	3.2 (≈ 8.24 µM)	COC(=O)c1cn(-c2ccc(Br)cc2)c2c1C(=O)C(C)=C(C)C2=O
25 (≈ 57.4 µM)	12.5 (≈ 28.7 µM)	50 (≈ 115 µM)	50 (≈ 115 µM)	100 (≈ 230 µM)	COC(=O)c1cn(-c2ccc(I)cc2)c2c1C(=O)C(C)=C(C)C2=O
> 100	50 (≈ 147 µM)	3.2 (≈ 9.43 µM)	100 (≈ 295 µM)	> 100	COC(=O)c1cn(-c2ccc(OC)cc2)c2c1C(=O)C(C)=C(C)C2=O
12.5 (≈ 37.1 µM)	> 100	0.8 (≈ 2.37 µM)	1.6 (≈ 4.74 µM)	6.3 (≈ 18.7 µM)	COC(=O)c1cn(-c2ccc(C)c(C)c2)c2c1C(=O)C(C)=C(C)C2=O
25 (≈ 74.1 µM)	50 (≈ 148 µM)	50 (≈ 148 µM)	50 (≈ 148 µM)	3.2 (≈ 9.48 µM)	CCc1ccc(-n2cc(C(=O)OC)c3c2C(=O)C(C)=C(C)C3=O)cc1
> 100	> 100	> 100	12.5 (≈ 34.4 µM)	50 (≈ 138 µM)	O=C1C(Sc2ccccc2)=C(Sc2ccccc2)C(=O)c2[nH]ccc21
> 100	> 100	3.2 (≈ 12.9 µM)	1.6 (≈ 6.47 µM)	> 100	COC(=O)c1cn(C)c2c1C(=O)C(C)=C(C)C2=O
6.3 (≈ 14.6 µM)	1.6 (≈ 3.7 µM)	25 (≈ 57.8 µM)	3.2 (≈ 7.4 µM)	25 (≈ 57.8 µM)	O=C1C(Sc2cccc(Cl)c2)=C(Sc2cccc(Cl)c2)C(=O)c2[nH]ccc21
50 (≈ 126 µM)	50 (≈ 126 µM)	> 100	25 (≈ 63.2 µM)	> 100	O=C1C(Sc2ccc(O)cc2)=C(Sc2ccc(O)cc2)C(=O)c2[nH]ccc21
3.2 (≈ 10.3 µM)	12.5 (≈ 40.4 µM)	1.6 (≈ 5.17 µM)	6.3 (≈ 20.4 µM)	25 (≈ 80.8 µM)	COC(=O)c1cn(-c2ccccc2)c2c1C(=O)C(C)=C(C)C2=O
12.5 (≈ 35.6 µM)	12.5 (≈ 35.6 µM)	100 (≈ 285 µM)	100 (≈ 285 µM)	3.2 (≈ 9.11 µM)	COC(=O)c1cn(-c2ccc(C(C)C)cc2)c2c1C(=O)C(C)=C(C)C2=O
12.5 (≈ 36.4 µM)	12.5 (≈ 36.4 µM)	0.8 (≈ 2.33 µM)	12.5 (≈ 36.4 µM)	25 (≈ 72.7 µM)	COC(=O)c1cn(-c2ccc(Cl)cc2)c2c1C(=O)C(C)=C(C)C2=O
